Measured values reported in ChEMBL document CHEMBL4346672, “Antimicrobial and KPC/AmpC inhibitory activity of functionalized benzosiloxaboroles” (Eur J Med Chem, 2019).
In brackets after ≈: the same amount, converted by molar mass. Activity calls are given as the source filed them. The rule behind the calls is not given here.

Experiments:
Staphylococcus aureus [1] = experiment: Antibacterial activity against Staphylococcus aureus ATCC 6538P assessed as diameter of zone inhibition measured after 18 hrs by CLSI disc diffusion method; type: functional
How it was run: (§1)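 Disc diffusion on Mueller-Hinton II agar. Compounds dissolved in DMSO. Strains stored at -80 °C and subcultured twice on tryptic soy agar before testing. Inhibition zones read after 35 °C, 18 h.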

Pseudomonas aeruginosa [2] = experiment: Antibacterial activity against Pseudomonas aeruginosa ATCC 27853 measured after 18 hrs by CLSI broth dilution method; type: functional; conditions: ATCC 27853, 18 h
How it was run: (§2)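 Broth MIC in Mueller-Hinton II broth following CLSI, compounds dissolved in DMSO. Strains subcultured twice on tryptic soy agar before testing. Growth read after 35 °C, 18 h.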

Serratia marcescens [3] = experiment: Antibacterial activity against Serratia marcescens ATCC 13880 measured after 18 hrs by CLSI broth dilution method; type: functional; conditions: ATCC 13880, 18 h; how it was run: as §2
Candida parapsilosis = experiment: Antifungal activity against Candida parapsilosis ATCC 22019 assessed as decrease in fungal cell growth at 0.78 to 12.5 mg/L incubated for 24 hrs by CLSI broth dilution method; type: functional; conditions: Lodderomyces parapsilosis, ATCC 22019, 24 h
How it was run: (§3)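 Yeast broth dilution in RPMI 1640 with 2% glucose, compounds in DMSO. Yeasts pre-grown on Sabouraud dextrose agar. Growth read after 35 °C, 24 h.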

Candida tropicalis [4] = experiment: Antifungal activity against Candida tropicalis IBA 171 assessed as decrease in fungal cell growth at 0.78 to 12.5 mg/L incubated for 24 hrs by CLSI broth dilution method; type: functional; conditions: IBA 171, 24 h; how it was run: as §3
[5] = tested on: Meyerozyma guilliermondii; experiment: Antifungal activity against Candida guilliermondii IBA 155 assessed as decrease in fungal cell growth at 0.78 to 12.5 mg/L incubated for 24 hrs by CLSI broth dilution method; type: functional; conditions: IBA 155, 24 h; how it was run: as §3
Pichia kudriavzevii = experiment: Antifungal activity against Candida krusei ATCC 6258 assessed as decrease in fungal cell growth at 0.78 to 12.5 mg/L incubated for 24 hrs by CLSI broth dilution method; type: functional; conditions: ATCC 6258, 24 h; how it was run: as §3
Candida albicans = experiment: Antifungal activity against Candida albicans ATCC 90028 assessed as diameter of zone inhibition incubated for 24 hrs by CLSI disc diffusion method; type: functional
How it was run: (§4)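 Yeast disc diffusion on Mueller-Hinton agar supplemented with 2% glucose and 0.5 mg/L methylene blue. Compounds in DMSO. Yeasts subcultured on Sabouraud dextrose agar before testing. Zones read after 35 °C, 24 h.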

Candida tropicalis [6] = experiment: Antifungal activity against Candida tropicalis IBA 171 assessed as diameter of zone inhibition incubated for 24 hrs by CLSI disc diffusion method; type: functional; how it was run: as §4
[7] = tested on: Meyerozyma guilliermondii; experiment: Antifungal activity against Candida guilliermondii IBA 155 assessed as diameter of zone inhibition incubated for 24 hrs by CLSI disc diffusion method; type: functional; how it was run: as §4
Staphylococcus aureus [8] = experiment: Antibacterial activity against Staphylococcus aureus ATCC 6538P measured after 18 hrs by CLSI broth dilution method; type: functional; how it was run: as §2
[9] = tested on: Staphylococcus epidermidis; experiment: Antibacterial activity against Staphylococcus epidermidis ATCC 12228 measured after 18 hrs by CLSI broth dilution method; type: functional; conditions: ATCC 12228, 18 h; how it was run: as §2
Enterococcus faecalis [10] = experiment: Antibacterial activity against Enterococcus faecalis ATCC 29212 measured after 18 hrs by CLSI broth dilution method; type: functional; conditions: ATCC 29212, 18 h; how it was run: as §2
Enterococcus faecium [11] = experiment: Antibacterial activity against Enterococcus faecium ATCC 6057 measured after 18 hrs by CLSI broth dilution method; type: functional; conditions: ATCC 6057, 18 h; how it was run: as §2
[12] = tested on: Staphylococcus epidermidis; experiment: Antibacterial activity against Staphylococcus epidermidis ATCC 12228 assessed as diameter of zone inhibition measured after 18 hrs by CLSI disc diffusion method; type: functional; how it was run: as §1
Enterococcus faecalis [13] = experiment: Antibacterial activity against Enterococcus faecalis ATCC 29212 assessed as diameter of zone inhibition measured after 18 hrs by CLSI disc diffusion method; type: functional; how it was run: as §1
Enterococcus faecium [14] = experiment: Antibacterial activity against Enterococcus faecium ATCC 6057 assessed as diameter of zone inhibition measured after 18 hrs by CLSI disc diffusion method; type: functional; how it was run: as §1
Bacillus subtilis = experiment: Antibacterial activity against Bacillus subtilis ATCC 6633 assessed as diameter of zone inhibition measured after 18 hrs by CLSI disc diffusion method; type: functional; how it was run: as §1
Escherichia coli = experiment: Antibacterial activity against Escherichia coli ATCC 25922 measured after 18 hrs by CLSI broth dilution method; type: functional; conditions: ATCC 25922, 18 h; how it was run: as §2
Proteus mirabilis [15] = experiment: Antibacterial activity against Proteus mirabilis ATCC 12453 measured after 18 hrs by CLSI broth dilution method; type: functional; conditions: ATCC 12453, 18 h; how it was run: as §2
Enterobacter cloacae [16] = experiment: Antibacterial activity against Enterobacter cloacae DSM 6234 measured after 18 hrs by CLSI broth dilution method; type: functional; conditions: DSM 6234, 18 h; how it was run: as §2
Proteus mirabilis [17] = experiment: Antibacterial activity against Proteus mirabilis ATCC 12453 assessed as diameter of zone inhibition measured after 18 hrs by CLSI disc diffusion method; type: functional; how it was run: as §1
Pseudomonas aeruginosa [18] = experiment: Antibacterial activity against Pseudomonas aeruginosa ATCC 27853 assessed as diameter of zone inhibition measured after 18 hrs by CLSI disc diffusion method; type: functional, organism-based; how it was run: as §1
Acinetobacter baumannii [19] = experiment: Antibacterial activity against Acinetobacter baumannii ATCC 19606 assessed as diameter of zone inhibition measured after 18 hrs by CLSI disc diffusion method; type: functional; how it was run: as §1
[20] = tested on: Stenotrophomonas maltophilia; experiment: Antibacterial activity against Stenotrophomonas maltophilia ATCC 13637 assessed as diameter of zone inhibition measured after 18 hrs by CLSI disc diffusion method; type: functional; how it was run: as §1
Burkholderia cepacia = experiment: Antibacterial activity against Burkholderia cepacia ATCC 25416 assessed as diameter of zone inhibition measured after 18 hrs by CLSI disc diffusion method; type: functional; how it was run: as §1
[21] = tested on: Bordetella bronchiseptica; experiment: Antibacterial activity against Bordetella bronchiseptica ATCC 4617 assessed as diameter of zone inhibition measured after 18 hrs by CLSI disc diffusion method; type: functional; how it was run: as §1
Klebsiella pneumoniae [22] = experiment: Antibacterial activity against Klebsiella pneumoniae ATCC 13883 assessed as fold reduction of MIC in presence of efflux pump inhibitor PAbetaN incubated for 18 hrs by broth microdilution method; type: functional
How it was run: (§5)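 MICs determined with and without PAβN at 50 mg/L in Mueller-Hinton broth containing 1 mM MgSO₄. 2-fold serial dilutions per CLSI. Fold change taken from the paired MICs after 35 °C, 18 h.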

Proteus mirabilis [23] = experiment: Antibacterial activity against Proteus mirabilis ATCC 12453 assessed as fold reduction of MIC in presence of efflux pump inhibitor PAbetaN incubated for 18 hrs by broth microdilution method; type: functional; how it was run: as §5
Enterobacter cloacae [24] = experiment: Antibacterial activity against Enterobacter cloacae DSM 6234 assessed as fold reduction of MIC in presence of efflux pump inhibitor PAbetaN incubated for 18 hrs by broth microdilution method; type: functional; how it was run: as §5
Serratia marcescens [25] = experiment: Antibacterial activity against Serratia marcescens ATCC 13880 assessed as fold reduction of MIC in presence of efflux pump inhibitor PAbetaN incubated for 18 hrs by broth microdilution method; type: functional; how it was run: as §5
Acinetobacter baumannii [26] = experiment: Antibacterial activity against Acinetobacter baumannii ATCC 19606 assessed as fold reduction of MIC in presence of efflux pump inhibitor PAbetaN incubated for 18 hrs by broth microdilution method; type: functional; how it was run: as §5
[27] = tested on: Stenotrophomonas maltophilia; experiment: Antibacterial activity against Stenotrophomonas maltophilia ATCC 13637 assessed as fold reduction of MIC in presence of efflux pump inhibitor PAbetaN incubated for 18 hrs by broth microdilution method; type: functional; how it was run: as §5
Klebsiella pneumoniae [28] = conditions: ATCC 13883

SMILES	diameter of the inhibition zone (DIZ) (Staphylococcus aureus [1]) [mm]	MIC (Pseudomonas aeruginosa [2]) [µg/mL]	MIC (Serratia marcescens [3]) [µg/mL]	MIC (Candida parapsilosis) [µg/mL]	MIC (Candida tropicalis [4]) [µg/mL]	MIC [5] [µg/mL]	MIC (Pichia kudriavzevii) [µg/mL]	diameter of the inhibition zone (DIZ) (Candida albicans)	diameter of the inhibition zone (DIZ) (Candida tropicalis [6])	diameter of the inhibition zone (DIZ) [7]	MIC (Staphylococcus aureus [8]) [µg/mL]	MIC [9] [µg/mL]	MIC (Enterococcus faecalis [10]) [µg/mL]	MIC (Enterococcus faecium [11]) [µg/mL]	diameter of the inhibition zone (DIZ) [12] [mm]	diameter of the inhibition zone (DIZ) (Enterococcus faecalis [13])	diameter of the inhibition zone (DIZ) (Enterococcus faecium [14])	diameter of the inhibition zone (DIZ) (Bacillus subtilis) [mm]	MIC (Escherichia coli) [µg/mL]	MIC (Proteus mirabilis [15]) [µg/mL]	other results
C[Si]1(C)OB(O)c2ccc(Cl)c(Cl)c21	23	> 400	> 400	12.5 (≈ 50.6 µM)	3.12 (≈ 12.7 µM)	25 (≈ 101 µM)	12.5 (≈ 50.6 µM)	33 mm	31 mm	47 mm	6.25 (≈ 25.3 µM)	6.25 (≈ 25.3 µM)	25 (≈ 101 µM)	25 (≈ 101 µM)	22	21 mm	28 mm	33	400 (≈ 1620 µM)	> 400	MIC (Enterobacter cloacae [16]): > 400 µg/mL; diameter of the inhibition zone (DIZ) (Proteus mirabilis [17]): inactive; diameter of the inhibition zone (DIZ) (Pseudomonas aeruginosa [18]): inactive; diameter of the inhibition zone (DIZ) (Acinetobacter baumannii [19]): inactive; diameter of the inhibition zone (DIZ) [20]: 13 mm; diameter of the inhibition zone (DIZ) (Burkholderia cepacia): inactive; diameter of the inhibition zone (DIZ) [21]: 12 mm; fold change (FC) (Klebsiella pneumoniae [22]): 32; fold change (FC) (Proteus mirabilis [23]): 4; fold change (FC) (Enterobacter cloacae [24]): 64; fold change (FC) (Serratia marcescens [25]): 32; fold change (FC) (Acinetobacter baumannii [26]): 8; fold change (FC) [27]: 32; DIZ (Klebsiella pneumoniae [28]): inactive
C[Si]1(C)OB(O)c2cc3c(c(F)c21)COB3O	20	> 400	> 400	50 (≈ 198 µM)	100 (≈ 397 µM)	400 (≈ 1590 µM)	> 400	inactive	inactive	inactive	3.12 (≈ 12.4 µM)	6.25 (≈ 24.8 µM)	100 (≈ 397 µM)	50 (≈ 198 µM)	34	18 mm	16 mm	29	400 (≈ 1590 µM)	> 400	MIC (Enterobacter cloacae [16]): > 400 µg/mL; diameter of the inhibition zone (DIZ) (Proteus mirabilis [17]): inactive; diameter of the inhibition zone (DIZ) (Pseudomonas aeruginosa [18]): inactive; diameter of the inhibition zone (DIZ) (Acinetobacter baumannii [19]): inactive; diameter of the inhibition zone (DIZ) [20]: 14 mm; diameter of the inhibition zone (DIZ) (Burkholderia cepacia): inactive; diameter of the inhibition zone (DIZ) [21]: 13 mm; fold change (FC) (Klebsiella pneumoniae [22]): 32; fold change (FC) (Proteus mirabilis [23]): 8; fold change (FC) (Enterobacter cloacae [24]): 64; fold change (FC) (Serratia marcescens [25]): 16; fold change (FC) (Acinetobacter baumannii [26]): 8; fold change (FC) [27]: 16; DIZ (Klebsiella pneumoniae [28]): inactive
C[Si]1(C)OB(O)c2ccc(F)cc21	29	> 400	> 400	25 (≈ 128 µM)	12.5 (≈ 63.8 µM)	25 (≈ 128 µM)	12.5 (≈ 63.8 µM)	13 mm	11 mm	15 mm	50 (≈ 255 µM)	50 (≈ 255 µM)	200 (≈ 1020 µM)	200 (≈ 1020 µM)	26	inactive	inactive	14	400 (≈ 2040 µM)	> 400	MIC (Enterobacter cloacae [16]): > 400 µg/mL; diameter of the inhibition zone (DIZ) (Proteus mirabilis [17]): inactive; diameter of the inhibition zone (DIZ) (Pseudomonas aeruginosa [18]): inactive; diameter of the inhibition zone (DIZ) (Acinetobacter baumannii [19]): inactive; diameter of the inhibition zone (DIZ) [20]: 12 mm; diameter of the inhibition zone (DIZ) (Burkholderia cepacia): inactive; diameter of the inhibition zone (DIZ) [21]: inactive; fold change (FC) (Klebsiella pneumoniae [22]): 8; fold change (FC) (Proteus mirabilis [23]): 2; fold change (FC) (Enterobacter cloacae [24]): 32; fold change (FC) (Serratia marcescens [25]): 8; fold change (FC) (Acinetobacter baumannii [26]): 4; fold change (FC) [27]: 8; DIZ (Klebsiella pneumoniae [28]): inactive
C[Si]1(C)OB(O)c2cc(F)c(CO)c(F)c21	17	> 400	> 400	400 (≈ 1640 µM)	> 400	> 400	400 (≈ 1640 µM)	inactive	inactive	inactive	200 (≈ 819 µM)	200 (≈ 819 µM)	> 400	> 400	19	inactive	inactive	11	> 400	> 400	MIC (Enterobacter cloacae [16]): > 400 µg/mL; diameter of the inhibition zone (DIZ) (Proteus mirabilis [17]): inactive; diameter of the inhibition zone (DIZ) (Pseudomonas aeruginosa [18]): inactive; diameter of the inhibition zone (DIZ) (Acinetobacter baumannii [19]): inactive; diameter of the inhibition zone (DIZ) [20]: inactive; diameter of the inhibition zone (DIZ) (Burkholderia cepacia): inactive; diameter of the inhibition zone (DIZ) [21]: inactive; fold change (FC) (Klebsiella pneumoniae [22]): 2; fold change (FC) (Proteus mirabilis [23]): 4; fold change (FC) (Enterobacter cloacae [24]): 8; fold change (FC) (Serratia marcescens [25]): 4; fold change (FC) (Acinetobacter baumannii [26]): 2; fold change (FC) [27]: 16; DIZ (Klebsiella pneumoniae [28]): inactive
